Source: PubChem (several laboratories)
HUVEC prolif 384 = inhibitors of human endothelial cell proliferation | HUVEC proliferation, CellTiter-Glo luminescence, 72 h; stronger effect = lower value | viability, % at 10 µM (by protocol) | actives 1.1% (n = 86,000);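 active means viability at or below 30%; inactive means viability above 30%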
Jurkat viability = reduces viability or proliferation of Jurkat cells | actives 1.2% (n = 56,000) | Jurkat E6.1 viability, ATP luminescence, 48 h | inhibition, % at 4 µM;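 active means inhibition above the mean inhibition of all tested compounds plus 3 SD, cut at about 28% in these data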
Pyk2 oligo antag = blocks oligomerization of human Pyk2 in cells; z-score (the deposit names both 25 µM and 10 µM); AID 1347419; actives 0.83% (n = 99,000); Q293 cells, Pyk2 FERM NanoBiT luminescence; stronger effect = lower value; Q14289;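 active means Z-score of -3 or lower, scaled per plate to the spread of control and sample wells; inactive means z-score above -3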;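 further: negative z-score means lost luminescence so less FERM oligomerization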
Target sequence (Q14289 whole entry, looked up): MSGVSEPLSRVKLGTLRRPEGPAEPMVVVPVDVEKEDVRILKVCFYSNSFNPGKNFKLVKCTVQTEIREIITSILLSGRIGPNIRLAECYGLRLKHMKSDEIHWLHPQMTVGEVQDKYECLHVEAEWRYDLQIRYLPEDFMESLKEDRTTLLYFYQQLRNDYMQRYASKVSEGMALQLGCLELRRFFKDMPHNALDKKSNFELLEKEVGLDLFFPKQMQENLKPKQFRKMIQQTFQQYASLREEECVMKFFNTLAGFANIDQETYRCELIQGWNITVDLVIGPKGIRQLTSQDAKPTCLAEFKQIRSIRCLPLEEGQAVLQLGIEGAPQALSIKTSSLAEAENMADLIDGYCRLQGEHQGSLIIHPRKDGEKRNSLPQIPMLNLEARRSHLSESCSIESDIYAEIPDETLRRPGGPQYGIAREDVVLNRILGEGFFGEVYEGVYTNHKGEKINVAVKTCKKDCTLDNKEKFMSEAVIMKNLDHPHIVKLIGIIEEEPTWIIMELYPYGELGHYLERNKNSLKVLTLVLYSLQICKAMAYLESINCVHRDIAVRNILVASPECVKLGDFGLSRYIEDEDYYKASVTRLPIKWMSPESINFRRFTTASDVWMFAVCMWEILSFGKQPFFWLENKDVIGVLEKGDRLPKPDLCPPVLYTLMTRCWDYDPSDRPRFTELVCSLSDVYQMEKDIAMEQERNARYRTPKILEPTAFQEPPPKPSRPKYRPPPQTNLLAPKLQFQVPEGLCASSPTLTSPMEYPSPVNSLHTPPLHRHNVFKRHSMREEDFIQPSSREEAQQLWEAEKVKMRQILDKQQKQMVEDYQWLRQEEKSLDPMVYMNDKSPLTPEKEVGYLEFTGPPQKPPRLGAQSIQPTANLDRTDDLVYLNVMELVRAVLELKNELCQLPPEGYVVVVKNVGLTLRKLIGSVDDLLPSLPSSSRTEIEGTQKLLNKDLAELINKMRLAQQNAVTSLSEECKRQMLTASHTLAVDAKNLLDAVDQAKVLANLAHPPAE
F-actin modifier = modifiers of cytoskeleton assembly. HUVEC TNFa F-actin phalloidin imaging, high content. inhibition, % at 2 µM. actives 0.18% (n = 91,000);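 active means inhibition above the batch mean plus 3 SD and confirmed as a hit by visual image inspection, cut at about 30% in these data, passing the limit was not always enough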
H69AR inhibit = growth inhibitors of human H69AR lung tumor cells; H69AR lung tumor viability, ATP luminescence, 72 h; stronger effect = lower value; viability, % at 10 µM; actives 6% (n = 85,000);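 active means viability at or below 40%; inactive means viability above 40%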;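 further: multidrug resistant small cell line overexpressing MRP-1 efflux transporter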
Lung fibro prol = blocks proliferation of human lung fibroblasts; LL 47 human lung fibroblast viability, ATP luminescence; stronger effect = lower value; viability, % at 10 µM; actives 1.1% (n = 85,000);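 active means viability at or below 50% in the single dose screen; inactive means viability above 50%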;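 further: compound exposure lasted 72 h before the ATP readout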
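Material: human lung fibroblast line LL 47, low passage; Evaluation: viability percentage against median untreated-cell control; Buffer or medium: 15% FBS in IMEM; Incubation: 72 h compound exposure at 37 °C after overnight plating; Dosing: 0.1% DMSO in all compound wells; Measured by: CellTiter-Glo luminescence.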
A number is an active result; n = inactive; x = no result given. The list is not random: actives were taken first. Their share in the collection is about 6%.

SMILES	HUVEC prolif 384	Jurkat viability	Pyk2 oligo antag	F-actin modifier	H69AR inhibit	Lung fibro prol
CCOC(=O)c1cc2c(n(-c3ccccc3)c1=O)CC(C)(C)CC2=O	n	n	n	n	35.7	n
COc1ccc(CCN2C(=O)C3C4C=CC(C4)C3C2=O)cc1OC (centres undefined)	n	n	n	n	n	n
CCOCCCNC(=O)c1cc2sc(Cl)cc2n1CC	n	n	n	x	36	n
CCOC(=O)c1nc(S(C)(=O)=O)ncc1N1CCOCC1	n	n	n	n	n	n
Cc1ccc(C(=O)C(C(=O)/C=C/c2ccccc2)=C2SCCCS2)cc1	23	x	n	n	2.3	32
Cc1ccc2[nH]c(C(=O)O)c(-c3ccccc3)c2c1	n	n	n	n	n	n
CC(=O)c1sc(-c2c(C)nc3sccn23)nc1C1CCCC1	n	n	x	x	n	n
CCOc1ccc2[nH]c(=O)c(CN(CCO)C(=O)CC)cc2c1	n	n	n	n	n	n
CCc1ccccc1NC(=O)CSc1nnc([C@@H]2CCCN2C(=O)OC(C)(C)C)o1	n	n	n	n	2.1	n
CC(C)=C(C#N)c1nc2ccccc2s1	x	n	n	n	x	x
O=C(NCc1ccccc1)c1ccc(S(=O)(=O)N2CCCc3ccccc32)cc1	n	x	n	n	n	n
Cn1c(=O)[nH]c(=O)c2[nH]c(CN3CCN(C(=O)c4ccco4)CC3)nc21	n	n	n	n	n	n
Cc1ccc(N=Nc2c(=O)[nH]n3c(C)cc(C)nc23)cc1	x	x	-3.81	x	x	x
CCOC(=O)N1CCC(N2CCN(S(=O)(=O)c3ccc(Cl)cc3)CC2)CC1	n	x	n	x	27	n
FC(F)Sc1ccc(NC(=S)NCC2CCCCC2)cc1	n	x	n	n	5.1	n
O=C(CC1(O)C(=O)N(Cc2ccccc2)c2ccccc21)c1ccncc1 (centres undefined)	n	n	n	n	17	n
Cc1cc(N2CCCCC2)nc(NCc2ccccc2)n1	n	x	n	n	16	n
Cc1cc(=O)oc2c1ccc1oc(/C(=N/O)c3ccccc3)c(C)c12	n	n	-3.7	n	n	n
O=C(NCCOC(=O)C1COc2ccccc2O1)c1cccnc1 (centres undefined)	x	n	n	n	x	x
CN=C(Nc1ccc(C(=O)OC)cc1)SC1CC(=O)N(c2ccccc2F)C1=O (centres undefined)	x	x	n	n	x	x
C#CCn1c(=NC(=O)c2cc(Cl)sc2Cl)sc2cc(S(N)(=O)=O)ccc21	x	x	n	x	x	x
COc1ccc(C(=O)N=c2sc3c(C)ccc(OC)c3n2C)cc1	x	x	x	n	x	x
CCC1(CC)C(=O)N(C)C(=O)NC1=Nc1ccc(OC)cc1	n	x	n	n	n	n
O=C(Nc1nc2ccc(F)cc2s1)C1CCCO1 (centres undefined)	n	x	n	n	n	n
Cc1ccc2cc(CN(CC3CCCO3)C(=O)NC3CCCCC3)c(=O)[nH]c2c1C (centres undefined)	n	n	n	x	28	n
SMILES	HUVEC prolif 384	Jurkat viability	Pyk2 oligo antag	F-actin modifier	H69AR inhibit	Lung fibro prol
Clc1cnc(N/N=C/c2cccs2)c(Cl)c1	n	x	n	n	n	49
O=c1c2cccc3c(N4CCOCC4)ccc(c32)c2nc3ccccc3n12	n	n	x	x	28	n
C=CCn1c(CCCNC(=O)CCC)nc2ccccc21	n	x	n	n	n	n
Cc1c(C(=O)NCc2ccccc2)oc2ccc(S(=O)(=O)N3CCCC3)cc12	n	n	x	n	n	n
Cc1c(C(=O)N(C)Cc2ccccc2)oc2ccc(S(=O)(=O)N3CCCC3)cc12	n	x	n	n	39	n
Cc1cccc(-n2ncc3c(N4CCCc5ccccc54)ncnc32)c1	n	x	n	n	35	n
N#Cc1ccc(N=c2ssnc2Cl)cc1	n	x	n	n	2.6	n
O=S(=O)(c1ccccc1)n1ccc2ccccc21	n	n	n	n	n	n
NC(=O)C1CCN(C(c2ccccc2Cl)c2nnnn2Cc2ccc3c(c2)OCO3)CC1 (centres undefined)	n	n	n	n	n	n
Cn1c(C(=O)N2CCc3ccccc32)cc2c(=O)n3ccccc3nc21	n	n	x	x	n	n
COc1nc(N(C)C)nc(N(OC)S(=O)(=O)c2ccccc2Cl)n1	n	n	n	x	n	n
Cc1ccccc1Cn1c(C(=O)OC(C)C)cc2c1ccn2C	n	x	n	n	n	n
CCc1c(C)c2nncn2[nH]c1=O	n	n	n	n	n	n
Cn1ncc(N=Cc2ccccc2O)c1C(=O)Nc1ccccc1	n	x	n	n	37	n
CC(C)(C)c1nn(-c2ccccc2)c2[nH]c(=O)c(CNc3ccc4c(c3)OCCO4)cc12	n	x	n	n	n	n
COC(=O)/C(=C\Nc1ccc(Cl)c2ccccc12)c1ncc(C(F)(F)F)cc1Cl	n	x	-3.35	n	32.9	n
COC(=O)c1ccccc1NC(=O)Cn1c(-c2nonc2N)nc2ccccc21	22	61	n	n	8.2	47
CCOC(=O)c1oc2ccc(S(=O)(=O)n3nc(-c4ccc(C)cc4)cc3N)cc2c1C	n	x	x	n	n	n
C=CCn1c(N)c(C(=O)OC(C)(C)C)c2nc3ccccc3nc21	n	x	n	n	29.5	n
Oc1ccc(N=Nc2n[nH]c(-c3ccc(Cl)cc3)n2)cc1	x	x	n	52	x	x
CCn1c(SCC(=O)c2c[nH]c3ccccc23)nnc1-c1cccs1	n	58	n	n	n	n
COc1ccccc1N/C(N)=N/c1nc(CSc2ccc(C)cc2)cc(=O)[nH]1	n	n	n	n	22.9	x
Cn1c(-c2ccc[nH]c2=O)nc2cc(Cl)ccc21	x	x	n	n	x	x
CCOC(=O)c1c(C(C)(C)C)oc2ccc(OCC#N)cc12	n	n	n	n	n	n
CC(C)CCN1C(=O)c2ccc(-c3nc4ccccc4c(=O)o3)cc2C1=O	n	x	-3.29	n	n	n
SMILES	HUVEC prolif 384	Jurkat viability	Pyk2 oligo antag	F-actin modifier	H69AR inhibit	Lung fibro prol
Cc1cccc(N2CCN(C(=O)c3ccc4nc(-c5ccco5)c(-c5ccco5)nc4c3)CC2C)c1 (centres undefined)	23.3	x	n	n	n	n
Cc1ccc(NC(=S)NC(NC(=O)c2ccco2)C(Cl)(Cl)Cl)cc1 (centres undefined)	n	x	n	n	22	n
Cc1ccc(-n2ncc3c(NCCCOC(C)C)ncnc32)c(C)c1	n	x	n	x	37	n
CCN(CC)S(=O)(=O)c1ccc2oc(C(=O)NCc3ccc(C)cc3)c(C)c2c1	n	x	n	n	38	n
Cc1cccc(-n2ncc3c(NCc4ccccc4)ncnc32)c1	n	83	x	x	25	n
Cc1ccc(C2c3c(oc4ccccc4c3=O)C(=O)N2CCCN2CCOCC2)o1 (centres undefined)	n	x	n	n	n	n
Cc1nc(N)sc1-c1nnc(SCC(=O)Nc2nccs2)n1C	n	n	n	n	n	n
COc1cc(N2C(=O)NC3CC2(C)Oc2ccc(Br)cc23)cc(OC)c1OC (centres undefined)	n	n	x	x	n	n
CCOC(=O)c1nn(-c2ccccc2F)c(-c2ccccc2)c1C(=O)c1ccccc1	x	x	-4	x	x	x
Cc1cccc(OCCCC(=O)NCc2ccco2)c1	x	x	n	n	x	x
